Test results from ChEMBL document CHEMBL1137715, “A facile synthesis of alpha,alpha'-(EE)-bis(benzylidene)-cycloalkanones and their antitubercular evaluations” (2009).
≈ marks a conversion by molar mass, not a printed value. Calls of active or inactive are those of the source. No cut-off for these calls is given here.

Experiments:
[1] = system: Mycobacterium tuberculosis; assay: Antitubercular activity against Mycobacterium tuberculosis H37Ra after 5 days by microplate alamar blue assay; format: functional; conditions: 120 h
In short: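 Microplate Alamar Blue assay on M. tuberculosis H37Ra. A log-phase culture was diluted to a final OD550 nm of 0.05 in Sauton's medium. Test compounds in DMSO were dispensed into 96-well plates, with two-fold dilutions in the initial screen.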

[2] = system: Mycobacterium tuberculosis; assay: Antitubercular activity against Mycobacterium tuberculosis H37Rv after 24 hrs by agar microdilution method; format: functional
In short: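 Agar microdilution on M. tuberculosis H37Rv. Two-fold compound dilutions were made in 7H10 agar with OADC. Inoculum came from L–J medium, harvested in 0.85% saline with 0.05% Tween-80. Slants were held 24 h at 37 °C, then streaked with 5×10^4 bacilli per tube and incubated at 37 °C for 30 days. MIC was the concentration giving complete colony inhibition versus medium-only control.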

Candida albicans = assay: Antimicrobial activity against Candida albicans ATCC 1405B after 48 hrs by standard microbroth dilution technique; format: functional
Cryptococcus neoformans = assay: Antimicrobial activity against Cryptococcus neoformans after 72 hrs by standard microbroth dilution technique; format: functional
Aspergillus fumigatus = assay: Antimicrobial activity against Aspergillus fumigatus after 72 hrs by standard microbroth dilution technique; format: functional
Candida parapsilosis = assay: Antimicrobial activity against Candida parapsilosis ATCC 22019 after 48 hrs by standard microbroth dilution technique; format: functional; conditions: Lodderomyces parapsilosis, ATCC 22019, 48 h
Escherichia coli = assay: Antimicrobial activity against Escherichia coli ATCC 9637 after 24 hrs by standard microbroth dilution technique; format: functional, organism-based
Pseudomonas aeruginosa = assay: Antimicrobial activity against Pseudomonas aeruginosa ATCC BAA-427 after 24 hrs by standard microbroth dilution technique; format: functional, organism-based
Staphylococcus aureus = assay: Antimicrobial activity against Staphylococcus aureus ATCC 25923 after 24 hrs by standard microbroth dilution technique; format: functional, organism-based
Klebsiella pneumoniae = assay: Antimicrobial activity against Klebsiella pneumoniae ATCC 27736 after 24 hrs by standard microbroth dilution technique; format: functional, organism-based
Sporothrix schenckii = assay: Antimicrobial activity against Sporothrix schenckii after 72 hrs by standard microbroth dilution technique; format: functional
[3] = system: Trichophyton mentagrophytes; assay: Antimicrobial activity against Trichophyton mentagrophytes after 96 hrs by standard microbroth dilution technique; format: functional

Structure (SMILES)	MIC [1] [µg/mL]	MIC [2] [µg/mL]	MIC (Candida albicans) [µg/mL]	MIC (Cryptococcus neoformans) [µg/mL]	MIC (Aspergillus fumigatus) [µg/mL]	MIC (Candida parapsilosis) [µg/mL]	Activity (Escherichia coli)	Activity (Pseudomonas aeruginosa)	Activity (Staphylococcus aureus)	Activity (Klebsiella pneumoniae)	MIC (Sporothrix schenckii) [µg/mL]	MIC [3] [µg/mL]
O=C1/C(=C/c2ccc(OCc3ccccc3)cc2)CCC/C1=C\c1ccc(OCc2ccccc2)cc1	> 12.5	> 12.5	> 50	> 50	> 50	> 50	inactive	inactive	inactive	inactive		
O=C1/C(=C/c2ccc(F)cc2)CCC/C1=C\c1ccc(F)cc1	12.5 (≈ 40.3 µM)	> 12.5	> 50	> 50	> 50	> 50	inactive	inactive	inactive	inactive		
COc1ccc(/C=C2\CCC/C(=C\c3ccc(OC)c(OC)c3)C2=O)cc1OC	> 12.5	> 12.5	> 50	> 50	> 50	> 50	inactive	inactive	inactive	inactive		
O=C1/C(=C/c2ccc([N+](=O)[O-])cc2)CCC/C1=C\c1ccc([N+](=O)[O-])cc1	3.12 (≈ 8.56 µM)	12.5 (≈ 34.3 µM)	> 50	> 50	> 50	> 50	inactive	inactive	inactive	inactive		
COc1ccc(/C=C2\CCCC/C(=C\c3ccc(OC)c(OC)c3)C2=O)cc1OC	> 12.5	> 12.5	> 50	> 50	> 50	> 50	inactive	inactive	inactive	inactive		
NNC(=O)c1ccncc1 [ISONIAZID]		0.75 (≈ 5.47 µM)										
O=[N+]([O-])c1ccc(/C=C2\CCC/C(=C\c3ccc([N+](=O)[O-])cc3)C2O)cc1	> 12.5	> 12.5	> 50	> 50	> 50	> 50	inactive	inactive	inactive	inactive		
COc1cc(/C=C2\CCC/C(=C\c3cc(OC)c(OC)c(OC)c3)C2=O)cc(OC)c1OC	> 12.5	> 12.5	> 50	> 50	> 50	> 50	inactive	inactive	inactive	inactive		
O=C1/C(=C/c2ccco2)CCC/C1=C\c1ccco1	> 12.5	> 12.5	> 50	> 50	> 50	> 50	inactive	inactive	inactive	inactive		
COc1ccc(/C=C2\CCCC/C(=C\c3ccc(OC)cc3)C2=O)cc1	6.25 (≈ 17.9 µM)	> 12.5	> 50	> 50	> 50	> 50	inactive	inactive	inactive	inactive		
O=C1CCCCC1C(O)c1ccc([N+](=O)[O-])cc1 (stereo not given)	> 12.5	12.5 (≈ 50.1 µM)	> 50	> 50	> 50	> 50	inactive	inactive	inactive	inactive		
O=C1/C(=C/c2ccc(Br)cc2)CCC/C1=C\c1ccc(Br)cc1	1.56 (≈ 3.61 µM)	12.5 (≈ 28.9 µM)					inactive	inactive	inactive	inactive	25 (≈ 57.8 µM)	12.5 (≈ 28.9 µM)
O=C1/C(=C/c2ccccc2)CCC/C1=C\c1ccccc1 [2,6-DIBENZYLIDENECYCLOHEXANONE]	> 12.5	6.25 (≈ 22.8 µM)	> 50	> 50	> 50	> 50	inactive	inactive	inactive	inactive		
O=C1CCCCC1C(O)c1cccc([N+](=O)[O-])c1 (stereo not given)	> 12.5	12.5 (≈ 50.1 µM)	> 50	> 50	> 50	> 50	inactive	inactive	inactive	inactive		
O=C1CCCCC1C(O)c1ccccc1[N+](=O)[O-] (stereo not given)	> 12.5	> 12.5	> 50	> 50	> 50	> 50	inactive	inactive	inactive	inactive		
O=C1/C(=C/c2ccc(Cl)cc2)CCC/C1=C\c1ccc(Cl)cc1	> 12.5	> 12.5	> 50	> 50	> 50	> 50	inactive	inactive	inactive	inactive		
O=C1/C(=C/c2ccc3ccccc3c2)CCC/C1=C\c1ccc2ccccc2c1	> 12.5	> 12.5	> 50	> 50	> 50	> 50	inactive	inactive	inactive	inactive		
CC[C@@H](CO)NCCN[C@@H](CC)CO [ETHAMBUTOL]		3.25 (≈ 15.9 µM)										
OC1/C(=C/c2ccc(Br)cc2)CCC/C1=C\c1ccc(Br)cc1 (stereo not given)	> 12.5	12.5 (≈ 28.8 µM)	> 50	> 50	> 50	> 50	inactive	inactive	inactive	inactive		
COc1ccc(/C=C2\CC/C(=C\c3ccc(OC)c(OC)c3)C2=O)cc1OC	> 12.5	> 12.5	> 50	> 50	> 50	> 50	inactive	inactive	inactive	inactive		
O=C1CCCCC1C(O)c1ccc(Br)cc1 (stereo not given)	> 12.5	12.5 (≈ 44.1 µM)	> 50	> 50	> 50	> 50	inactive	inactive	inactive	inactive		
O=C1/C(=C/c2ccc(Cl)cc2)CCCC/C1=C\c1ccc(Cl)cc1	> 12.5	> 12.5	> 50	> 50	> 50	> 50	inactive	inactive	inactive	inactive		
O=C1/C(=C/c2ccc(Br)cc2)CCCC/C1=C\c1ccc(Br)cc1	> 12.5	> 12.5	> 50	> 50	> 50	> 50	inactive	inactive	inactive	inactive		
